{"source": "ChEMBL document CHEMBL5104225", "about": "“Synthesis and structure-activity relationship studies of N-terminal analogues of the lipopeptide antibiotics brevicidine and laterocidine” (RSC Med Chem, 2022)", "assay_type_in_all_cases": "functional", "key": {"Staphylococcus aureus": {"system": "Staphylococcus aureus", "experiment": "Antibacterial activity against Staphylococcus aureus USA300 assessed as inhibition of bacterial growth incubated for 18 hrs by CLSI protocol based method", "outline": "(§1)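 Single colonies from blood agar (16 h, 37 °C) grown in TSB at 37 °C, 220 rpm to OD600 ~0.5, then diluted in MHB to 2×10^5 CFU/mL. Mixed with serial MHB dilutions of DMSO stocks in polypropylene plates, sealed, and incubated 18 h at 37 °C, 600 rpm. MIC was taken as the lowest concentration with no visible growth; three technical replicates.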"}, "Escherichia coli [1]": {"system": "Escherichia coli", "experiment": "Antibacterial activity against Escherichia coli ATCC 25922 assessed as inhibition of bacterial growth incubated for 18 hrs by CLSI protocol based method", "outline": "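Broth microdilution MIC. Strain streaked from glycerol stock on sheep blood agar (16 h, 37 °C); a colony was grown in TSB at 37 °C, 220 rpm, to OD600 about 0.5. Cells were diluted in MHB to 2×10^5 CFU/mL and added 1:1 to serial dilutions in MHB in polypropylene plates.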"}, "Klebsiella pneumoniae": {"system": "Klebsiella pneumoniae", "experiment": "Antibacterial activity against Klebsiella pneumoniae ATCC 13883 assessed as inhibition of bacterial growth incubated for 18 hrs by CLSI protocol based method", "outline": "as §1"}, "Acinetobacter baumannii": {"system": "Acinetobacter baumannii", "experiment": "Antibacterial activity against Acinetobacter baumannii ATCC 17961 assessed as inhibition of bacterial growth incubated for 18 hrs by CLSI protocol based method", "outline": "as §1"}, "Pseudomonas aeruginosa": {"system": "Pseudomonas aeruginosa", "experiment": "Antibacterial activity against Pseudomonas aeruginosa PAO1 assessed as inhibition of bacterial growth incubated for 18 hrs by CLSI protocol based method", "outline": "as §1"}, "Escherichia coli [2]": {"system": "Escherichia coli", "experiment": "Antibacterial activity against colistin-resistant Escherichia coli ATCC 25922 carrying MCR-1 gene assessed as inhibition of bacterial growth incubated for 18 hrs by CLSI protocol based method", "outline": "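Broth microdilution MIC. MCR-1 strain grown from glycerol stock in TSB with kanamycin (16 h, 37 °C, 220 rpm), diluted 100-fold in the same medium and grown to OD600 about 0.5. Cells were diluted in MHB to 2×10^5 CFU/mL and added 1:1 to serial dilutions in MHB. Incubated 18 h, 37 °C, 600 rpm; visual lowest no-growth concentration; three technical replicates.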"}}, "note": "Bridge positions count the residues as written; N and C are the ends. Square brackets hold non-standard residues; d marks the D form. Peptide text beside a SMILES is read from it. * marks the point of attachment. Decanoyl = CCCCCCCCCC(=O)*; dOrn = NCCC[C@@H](N)C(=O)O; Orn = NCCC[C@H](N)C(=O)O; Butyryl = CCCC(=O)*", "data": [{"smiles": "CC[C@H](C)[C@@H]1NC(=O)[C@@H](NC(=O)[C@H](Cc2c[nH]c3ccccc23)NC(=O)[C@@H](CCCN)NC(=O)CNC(=O)[C@H](CCCN)NC(=O)[C@@H](CCCN)NC(=O)[C@@H](Cc2c[nH]c3ccccc23)NC(=O)[C@@H](Cc2ccc(O)cc2)NC(=O)[C@H](N)CC(N)=O)[C@@H](C)OC(=O)[C@H](CO)NC(=O)CNC1=O", "values": [{"measurement": "MIC", "setting": "Staphylococcus aureus", "value": "> 32", "unit": "µg/mL"}, {"measurement": "MIC", "setting": "Escherichia coli [1]", "value": "> 32", "unit": "µg/mL"}, {"measurement": "MIC", "setting": "Klebsiella pneumoniae", "value": "> 32", "unit": "µg/mL"}, {"measurement": "MIC", "setting": "Acinetobacter baumannii", "value": "> 32", "unit": "µg/mL"}, {"measurement": "MIC", "setting": "Pseudomonas aeruginosa", "value": 16, "unit": "µg/mL"}]}, {"smiles": "CC[C@H](C)[C@@H]1NC(=O)[C@@H](NC(=O)[C@H](Cc2c[nH]c3ccccc23)NC(=O)[C@@H](CCCN)NC(=O)CNC(=O)[C@H](CCCN)NC(=O)[C@@H](CCCN)NC(=O)[C@@H](Cc2c[nH]c3ccccc23)NC(=O)[C@@H](Cc2ccc(O)cc2)NC(=O)[C@@H](CC(N)=O)NC(C)=O)[C@@H](C)OC(=O)[C@H](CO)NC(=O)CNC1=O", "note": "(Ac-[dN][dY][dW][dOrn][Orn]G[dOrn]WTIGS; ester 9-C)", "values": [{"measurement": "MIC", "setting": "Staphylococcus aureus", "value": "> 32", "unit": "µg/mL"}, {"measurement": "MIC", "setting": "Escherichia coli [1]", "value": "> 32", "unit": "µg/mL"}, {"measurement": "MIC", "setting": "Klebsiella pneumoniae", "value": "> 32", "unit": "µg/mL"}, {"measurement": "MIC", "setting": "Acinetobacter baumannii", "value": "> 32", "unit": "µg/mL"}, {"measurement": "MIC", "setting": "Pseudomonas aeruginosa", "value": 8, "unit": "µg/mL"}]}, {"smiles": "CC[C@H](C)[C@@H]1NC(=O)[C@@H](NC(=O)[C@H](Cc2c[nH]c3ccccc23)NC(=O)[C@@H](CCCN)NC(=O)CNC(=O)[C@H](CCCN)NC(=O)[C@@H](CCCN)NC(=O)[C@@H](Cc2c[nH]c3ccccc23)NC(=O)[C@@H](Cc2ccc(O)cc2)NC(=O)[C@@H](CO)NC(C)=O)[C@@H](C)OC(=O)CNC(=O)CNC(=O)[C@H](CC(N)=O)NC1=O", "note": "(Ac-[dS][dY][dW][dOrn][Orn]G[dOrn]WTINGG; ester 9-C)", "values": [{"measurement": "MIC", "setting": "Staphylococcus aureus", "value": "> 32", "unit": "µg/mL"}, {"measurement": "MIC", "setting": "Escherichia coli [1]", "value": "> 32", "unit": "µg/mL"}, {"measurement": "MIC", "setting": "Klebsiella pneumoniae", "value": "> 32", "unit": "µg/mL"}, {"measurement": "MIC", "setting": "Acinetobacter baumannii", "value": "> 32", "unit": "µg/mL"}, {"measurement": "MIC", "setting": "Pseudomonas aeruginosa", "value": 16, "unit": "µg/mL"}]}, {"smiles": "CCCC(=O)N[C@H](CC(N)=O)C(=O)N[C@H](Cc1ccc(O)cc1)C(=O)N[C@H](Cc1c[nH]c2ccccc12)C(=O)N[C@H](CCCN)C(=O)N[C@@H](CCCN)C(=O)NCC(=O)N[C@H](CCCN)C(=O)N[C@@H](Cc1c[nH]c2ccccc12)C(=O)N[C@@H]1C(=O)N[C@@H]([C@@H](C)CC)C(=O)NCC(=O)N[C@@H](CO)C(=O)O[C@@H]1C", "note": "(Butyryl-[dN][dY][dW][dOrn][Orn]G[dOrn]WTIGS; ester 9-C)", "values": [{"measurement": "MIC", "setting": "Escherichia coli [2]", "value": 32, "unit": "µg/mL"}, {"measurement": "MIC", "setting": "Staphylococcus aureus", "value": "> 32", "unit": "µg/mL"}, {"measurement": "MIC", "setting": "Escherichia coli [1]", "value": 32, "unit": "µg/mL"}, {"measurement": "MIC", "setting": "Klebsiella pneumoniae", "value": 8, "unit": "µg/mL"}, {"measurement": "MIC", "setting": "Acinetobacter baumannii", "value": 32, "unit": "µg/mL"}, {"measurement": "MIC", "setting": "Pseudomonas aeruginosa", "value": 16, "unit": "µg/mL"}]}, {"smiles": "CCCC(=O)N[C@H](CO)C(=O)N[C@H](Cc1ccc(O)cc1)C(=O)N[C@H](Cc1c[nH]c2ccccc12)C(=O)N[C@H](CCCN)C(=O)N[C@@H](CCCN)C(=O)NCC(=O)N[C@H](CCCN)C(=O)N[C@@H](Cc1c[nH]c2ccccc12)C(=O)N[C@@H]1C(=O)N[C@@H]([C@@H](C)CC)C(=O)N[C@@H](CC(N)=O)C(=O)NCC(=O)NCC(=O)O[C@@H]1C", "note": "(Butyryl-[dS][dY][dW][dOrn][Orn]G[dOrn]WTINGG; ester 9-C)", "values": [{"measurement": "MIC", "setting": "Escherichia coli [2]", "value": 32, "unit": "µg/mL"}, {"measurement": "MIC", "setting": "Staphylococcus aureus", "value": "> 32", "unit": "µg/mL"}, {"measurement": "MIC", "setting": "Escherichia coli [1]", "value": 16, "unit": "µg/mL"}, {"measurement": "MIC", "setting": "Klebsiella pneumoniae", "value": 32, "unit": "µg/mL"}, {"measurement": "MIC", "setting": "Acinetobacter baumannii", "value": "> 32", "unit": "µg/mL"}, {"measurement": "MIC", "setting": "Pseudomonas aeruginosa", "value": 8, "unit": "µg/mL"}]}, {"smiles": "CCCCCCCCCC(=O)N[C@H](CC(N)=O)C(=O)N[C@H](Cc1ccc(O)cc1)C(=O)N[C@H](Cc1c[nH]c2ccccc12)C(=O)N[C@H](CCCN)C(=O)N[C@@H](CCCN)C(=O)NCC(=O)N[C@H](CCCN)C(=O)N[C@@H](Cc1c[nH]c2ccccc12)C(=O)N[C@@H]1C(=O)N[C@@H]([C@@H](C)CC)C(=O)NCC(=O)N[C@@H](CO)C(=O)O[C@@H]1C", "note": "(Decanoyl-[dN][dY][dW][dOrn][Orn]G[dOrn]WTIGS; ester 9-C)", "values": [{"measurement": "MIC", "setting": "Escherichia coli [2]", "value": 4, "unit": "µg/mL"}, {"measurement": "MIC", "setting": "Staphylococcus aureus", "value": 32, "unit": "µg/mL"}, {"measurement": "MIC", "setting": "Escherichia coli [1]", "value": 4, "unit": "µg/mL"}, {"measurement": "MIC", "setting": "Klebsiella pneumoniae", "value": 4, "unit": "µg/mL"}, {"measurement": "MIC", "setting": "Acinetobacter baumannii", "value": 4, "unit": "µg/mL"}, {"measurement": "MIC", "setting": "Pseudomonas aeruginosa", "value": 8, "unit": "µg/mL"}]}, {"smiles": "CCCCCCCCCC(=O)N[C@H](CO)C(=O)N[C@H](Cc1ccc(O)cc1)C(=O)N[C@H](Cc1c[nH]c2ccccc12)C(=O)N[C@H](CCCN)C(=O)N[C@@H](CCCN)C(=O)NCC(=O)N[C@H](CCCN)C(=O)N[C@@H](Cc1c[nH]c2ccccc12)C(=O)N[C@@H]1C(=O)N[C@@H]([C@@H](C)CC)C(=O)N[C@@H](CC(N)=O)C(=O)NCC(=O)NCC(=O)O[C@@H]1C", "note": "(Decanoyl-[dS][dY][dW][dOrn][Orn]G[dOrn]WTINGG; ester 9-C)", "values": [{"measurement": "MIC", "setting": "Escherichia coli [2]", "value": 2, "unit": "µg/mL"}, {"measurement": "MIC", "setting": "Staphylococcus aureus", "value": "> 32", "unit": "µg/mL"}, {"measurement": "MIC", "setting": "Escherichia coli [1]", "value": 2, "unit": "µg/mL"}, {"measurement": "MIC", "setting": "Klebsiella pneumoniae", "value": 2, "unit": "µg/mL"}, {"measurement": "MIC", "setting": "Acinetobacter baumannii", "value": 2, "unit": "µg/mL"}, {"measurement": "MIC", "setting": "Pseudomonas aeruginosa", "value": 2, "unit": "µg/mL"}]}]}
